Reference: ChEMBL document CHEMBL3217692, “Synthesis and cytotoxicity evaluation of novel pyrido[3,4-d]pyrimidine derivatives as potential anticancer agents” (2012)

Key:
Assay type in all cases: functional
SNB-19 = test: Cytotoxicity against human SNB19 cells assessed as cell growth at 10 uM after 48 hrs by sulforhodamine B assay relative to control; settings: SNB-19, 48 h, read-out: Activity
Procedure, shortened: (§1)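 Adherent cells were grown in RPMI 1640 with 5% FBS and 2 mM L-glutamine, seeded at 5000–40 000 cells/well by doubling time, and held 24 h at 37 °C, 5% CO2 before drug. Time-zero plates were TCA-fixed. Compound in DMSO, single dose 10 μM, 48 h. Cells were fixed with cold TCA (final 10%, 60 min, 4 °C) and stained with 0.4% SRB. Bound dye was dissolved in 10 mM Tris base and read at 515 nm. Percent growth was derived from time-zero, control and treated absorbances.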

MCF7 = test: Cytotoxicity against human MCF7 cells assessed as cell growth at 10 uM after 48 hrs by sulforhodamine B assay relative to control; settings: MCF7, 48 h, read-out: Activity; procedure, shortened: as §1
NCI-H522 = test: Cytotoxicity against human NCI-H522 cells assessed as cell growth at 10 uM after 48 hrs by sulforhodamine B assay relative to control; settings: NCI-H522, 48 h, read-out: Activity; procedure, shortened: as §1
SNB-75 = test: Cytotoxicity against human SNB75 cells assessed as cell growth at 10 uM after 48 hrs by sulforhodamine B assay relative to control; settings: SNB-75, 48 h, read-out: Activity; procedure, shortened: as §1
[1] = Cytotoxicity against human EKVX cells assessed as cell growth at 10 uM after 48 hrs by sulforhodamine B assay relative to control; settings: read-out: Activity; procedure, shortened: as §1
[2] = Cytotoxicity against human OVCAR3 cells assessed as cell growth at 10 uM after 48 hrs by sulforhodamine B assay relative to control; settings: OVCAR-3, 48 h, read-out: Activity; procedure, shortened: as §1
[3] = Cytotoxicity against human OVCAR8 cells assessed as cell growth at 10 uM after 48 hrs by sulforhodamine B assay relative to control; settings: OVCAR-8, 48 h, read-out: Activity; procedure, shortened: as §1
M14 = test: Cytotoxicity against human M14 cells assessed as cell growth at 10 uM after 48 hrs by sulforhodamine B assay relative to control; settings: M14, 48 h, read-out: Activity; procedure, shortened: as §1
DU-145 = test: Cytotoxicity against human DU145 cells assessed as cell growth at 10 uM after 48 hrs by sulforhodamine B assay relative to control; settings: DU-145, 48 h, read-out: Activity; procedure, shortened: as §1
HCT-116 = test: Cytotoxicity against human HCT116 cells assessed as cell growth at 10 uM after 48 hrs by sulforhodamine B assay relative to control; settings: HCT-116, 48 h, read-out: Activity; procedure, shortened: as §1
ACHN = test: Cytotoxicity against human ACHN cells assessed as cell growth at 10 uM after 48 hrs by sulforhodamine B assay relative to control; settings: read-out: Activity; procedure, shortened: as §1
[4] = Cytotoxicity against human UO31 cells assessed as cell growth at 10 uM after 48 hrs by sulforhodamine B assay relative to control; settings: UO-31, 48 h, read-out: Activity
Procedure, shortened: (§2)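 NCI-60 single-dose screen. Cells were grown in RPMI 1640 with 5% FBS and 2 mM L-glutamine, seeded at 5000–40 000 cells/well according to doubling time, and pre-incubated 24 h at 37 °C, 5% CO2. Time-zero plates were TCA-fixed at dosing. Compound in DMSO was given at 10 μM for 48 h. Cells were then fixed in cold TCA, stained with 0.4% SRB, solubilised in 10 mM Tris base and read at 515 nm. Growth % was calculated from time-zero, control and treated absorbances.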

A549 = test: Cytotoxicity against human A549 cells assessed as cell growth at 10 uM after 48 hrs by sulforhodamine B assay relative to control; settings: A549, 48 h, read-out: Activity; procedure, shortened: as §1
NCI-H23 = test: Cytotoxicity against human NCI-H23 cells assessed as cell growth at 10 uM after 48 hrs by sulforhodamine B assay relative to control; settings: NCI-H23, 48 h, read-out: Activity; procedure, shortened: as §1
U-251 = test: Cytotoxicity against human U251 cells assessed as cell growth at 10 uM after 48 hrs by sulforhodamine B assay relative to control; settings: U-251, 48 h, read-out: Activity; procedure, shortened: as §2
A498 = test: Cytotoxicity against human A498 cells assessed as cell growth at 10 uM after 48 hrs by sulforhodamine B assay relative to control; settings: A498, 48 h, read-out: Activity; procedure, shortened: as §1
TK-10 = test: Cytotoxicity against human TK10 cells assessed as cell growth at 10 uM after 48 hrs by sulforhodamine B assay relative to control; settings: TK-10, 48 h, read-out: Activity; procedure, shortened: as §2
SF-539 = test: Cytotoxicity against human SF539 cells assessed as cell growth at 10 uM after 48 hrs by sulforhodamine B assay relative to control; settings: SF-539, 48 h, read-out: Activity; procedure, shortened: as §1
[5] = Cytotoxicity against human NCI-ADR-RES cells assessed as cell growth at 10 uM after 48 hrs by sulforhodamine B assay relative to control; settings: read-out: Activity; procedure, shortened: as §1
MDA-MB-435 = test: Cytotoxicity against human MDA-MB-435 cells assessed as cell growth at 10 uM after 48 hrs by sulforhodamine B assay relative to control; settings: MDA-MB-435, 48 h, read-out: Activity; procedure, shortened: as §1
[6] = Cytotoxicity against human OVCAR5 cells assessed as cell growth at 10 uM after 48 hrs by sulforhodamine B assay relative to control; settings: OVCAR-5, 48 h, read-out: Activity; procedure, shortened: as §1
IGROV-1 = test: Cytotoxicity against human IGROV1 cells assessed as cell growth at 10 uM after 48 hrs by sulforhodamine B assay relative to control; settings: IGROV-1, 48 h, read-out: Activity; procedure, shortened: as §1
SK-MEL-28 = test: Cytotoxicity against human SK-MEL-28 cells assessed as cell growth at 10 uM after 48 hrs by sulforhodamine B assay relative to control; settings: SK-MEL-28, 48 h, read-out: Activity; procedure, shortened: as §1
RPMI-8226 = test: Cytotoxicity against human RPMI8226 cells assessed as cell growth at 10 uM after 48 hrs by sulforhodamine B assay relative to control; settings: RPMI-8226, 48 h, read-out: Activity
Procedure, shortened: (§3)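 Suspension lines were cultured in RPMI 1640 with 5% FBS and 2 mM L-glutamine, plated at 5000–40 000 cells/well and preincubated 24 h (37 °C, 5% CO2). Compound in DMSO was given at a single 10 μM dose for 48 h. Settled cells were fixed with 80% TCA (final 16%), then stained with SRB and read at 515 nm. Growth percentage was taken relative to time-zero and untreated control absorbances.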

PC-3 = test: Cytotoxicity against human PC3 cells assessed as cell growth at 10 uM after 48 hrs by sulforhodamine B assay relative to control; settings: PC-3, 48 h, read-out: Activity; procedure, shortened: as §1
COLO 205 = test: Cytotoxicity against human COLO205 cells assessed as cell growth at 10 uM after 48 hrs by sulforhodamine B assay relative to control; settings: COLO 205, 48 h, read-out: Activity; procedure, shortened: as §1
[7] = Cytotoxicity against human Hs 578T cells assessed as cell growth at 10 uM after 48 hrs by sulforhodamine B assay relative to control; settings: read-out: Activity; procedure, shortened: as §1
K562 = test: Cytotoxicity against human K562 cells assessed as cell growth at 10 uM after 48 hrs by sulforhodamine B assay relative to control; settings: K562, 48 h, read-out: Activity; procedure, shortened: as §3

COc1nccc2c(-c3cccc(F)c3)nc(N)nc12
growth at 10 µM (SNB-19): 107% | growth at 10 µM (MCF7): 39.2% | growth at 10 µM (NCI-H522): 78.6% | growth at 10 µM (SNB-75): 91.1% | growth at 10 µM [1]: 104% | growth at 10 µM [2]: 107% | growth at 10 µM [3]: 85.6% | growth at 10 µM (M14): 118% | growth at 10 µM (DU-145): 110% | growth at 10 µM (HCT-116): 104% | growth at 10 µM (ACHN): 99.7% | growth at 10 µM [4]: 109% | growth at 10 µM (A549): 94.7% | growth at 10 µM (NCI-H23): 104% | growth at 10 µM (U-251): 94.9% | growth at 10 µM (A498): 88.5% | growth at 10 µM (TK-10): 101% | growth at 10 µM (SF-539): 97.2% | growth at 10 µM [5]: 110% | growth at 10 µM (MDA-MB-435): 118% | growth at 10 µM [6]: 96% | growth at 10 µM (IGROV-1): 117% | growth at 10 µM (SK-MEL-28): 97% | growth at 10 µM (RPMI-8226): 107% | growth at 10 µM (PC-3): 93% | growth at 10 µM (COLO 205): 109% | growth at 10 µM [7]: 103% | growth at 10 µM (K562): 95.2%
